# Measurements as given in ChEMBL document CHEMBL1137680, “A class of potent tyrosinase inhibitors: alkylidenethiosemicarbazide compounds” (Eur J Med Chem, 2009).
# Target: T1, Tyrosinase (Agaricus bisporus, UniProt O42713)
# T1 sequence (O42713 whole entry): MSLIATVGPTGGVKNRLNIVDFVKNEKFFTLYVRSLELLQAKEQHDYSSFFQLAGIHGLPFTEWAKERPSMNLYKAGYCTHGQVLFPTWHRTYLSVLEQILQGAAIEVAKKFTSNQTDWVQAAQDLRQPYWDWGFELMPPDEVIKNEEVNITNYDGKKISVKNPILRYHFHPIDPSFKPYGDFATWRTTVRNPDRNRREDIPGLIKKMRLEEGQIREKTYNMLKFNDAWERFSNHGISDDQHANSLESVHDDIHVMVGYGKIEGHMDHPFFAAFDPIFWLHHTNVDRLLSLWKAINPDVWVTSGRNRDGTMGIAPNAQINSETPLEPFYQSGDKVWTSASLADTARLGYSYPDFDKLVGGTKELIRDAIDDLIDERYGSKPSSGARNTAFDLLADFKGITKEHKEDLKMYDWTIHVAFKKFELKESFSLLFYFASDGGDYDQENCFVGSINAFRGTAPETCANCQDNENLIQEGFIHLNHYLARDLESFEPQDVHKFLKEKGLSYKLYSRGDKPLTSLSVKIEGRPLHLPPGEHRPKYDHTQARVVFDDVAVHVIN
# Assay: Inhibition of mushroom tyrosinase
# Outline: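 Mushroom tyrosinase diphenolase activity, 30 units (0.2 mg/mL), preincubated 10 min at 25 °C with compound in 50 mM phosphate buffer pH 6.8; compound diluted from DMSO stock. At least eight inhibitor concentrations; IC50 interpolated from dose-response curves.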
row,IC50,SMILES
1,2700 nM,NC(=S)N/N=C\C=C\c1ccccc1
2,11500 nM,CC(C)=C/C(C)=N\NC(N)=S
3,230 nM,C/C=N\NC(N)=S
4,15100 nM,NC(=S)N/N=C1\CCCC(=O)C1
5,200 nM,CC/C=N\NC(N)=S
6,280 nM,CC/C(C)=N\NC(N)=S
7,850 nM,Cc1ccc(C)n1NC(N)=S
8,620 nM,CC(C)/C=N\NC(N)=S
9,170 nM,NC(=S)NN=C1CCCC1
10,86 nM,CC(C)=NNC(N)=S
11,1000 nM,C/C=C/C=N\NC(N)=S
12,950 nM,NC(=S)NN=C1CCCCC1
